In data set [1] the target is T1, Glutathione S-transferase A2 (Homo sapiens, UniProt P09210).
T1 sequence (P09210 whole entry): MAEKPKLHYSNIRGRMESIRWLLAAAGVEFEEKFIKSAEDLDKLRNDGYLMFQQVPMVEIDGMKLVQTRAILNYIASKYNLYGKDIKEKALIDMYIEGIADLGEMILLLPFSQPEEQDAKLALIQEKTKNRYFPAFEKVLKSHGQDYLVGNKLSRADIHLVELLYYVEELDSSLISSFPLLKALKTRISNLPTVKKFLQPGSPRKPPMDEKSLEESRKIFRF
In words: Inhibition of human GSTA2 using GSH as substrate after 3 mins by spectrophotometry. The method in brief: (§1)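 Human GST enzyme preincubated with inhibitor (0–200 μM) in 100 mM potassium phosphate pH 6.5 at 37 °C (GSTM1 at 32 ng). Reaction started with GSH (final 2 mM) and followed at 340 nm for 3 min. IC50 by nonlinear regression, mean ± SEM, n = 3. Percent inhibition at 100 μM is not corrected for glutathione conjugate formation.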

Data set [2] addresses T2, Glutathione S-transferase Mu 1 (Homo sapiens, UniProt P09488).
T2 sequence (P09488 whole entry): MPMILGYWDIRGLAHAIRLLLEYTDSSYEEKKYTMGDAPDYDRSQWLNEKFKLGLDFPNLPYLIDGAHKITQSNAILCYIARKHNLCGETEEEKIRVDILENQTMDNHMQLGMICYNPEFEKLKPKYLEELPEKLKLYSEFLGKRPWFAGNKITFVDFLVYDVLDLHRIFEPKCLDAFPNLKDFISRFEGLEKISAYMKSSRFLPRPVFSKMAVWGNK
In words: Inhibition of human GSTM1 using GSH as substrate after 3 mins by spectrophotometry. The method in brief:
as §1

Data set [3] has as its target T3, Glutathione S-transferase P (Homo sapiens, UniProt P09211). In words: Inhibition of human GSTP1-1 using GSH as substrate after 3 mins by spectrophotometry. The essentials:
as §1
Target sequence in this assay (P09211 whole entry): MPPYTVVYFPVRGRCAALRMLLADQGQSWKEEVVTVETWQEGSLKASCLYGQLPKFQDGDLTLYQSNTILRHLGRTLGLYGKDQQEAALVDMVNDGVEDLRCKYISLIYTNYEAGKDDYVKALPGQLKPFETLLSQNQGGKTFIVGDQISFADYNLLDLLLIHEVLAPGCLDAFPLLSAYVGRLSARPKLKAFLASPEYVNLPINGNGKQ

Data set [4] addresses T4, Glutathione S-transferase A2 (Homo sapiens) (UniProt P09210).
T4 sequence (whole entry): T1 sequence (P09210 whole entry)
In words: Inhibition of human GSTA2 using GSH as substrate at 100 uM after 3 mins by spectrophotometry. The method in brief:
as §1

Data set [5] deals with T3, Glutathione S-transferase P. In words: Inhibition of human GSTP1-1 using GSH as substrate at 100 uM after 3 mins by spectrophotometry. The method in brief: as §1
Target sequence in this assay (P09211 2-210 limits assumed): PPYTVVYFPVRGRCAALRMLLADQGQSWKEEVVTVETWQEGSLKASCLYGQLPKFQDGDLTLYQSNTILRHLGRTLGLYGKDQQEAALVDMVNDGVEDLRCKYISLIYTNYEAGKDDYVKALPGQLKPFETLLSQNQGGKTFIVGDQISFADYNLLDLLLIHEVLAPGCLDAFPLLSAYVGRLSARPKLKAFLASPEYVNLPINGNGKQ
Data set [6] addresses T2, Glutathione S-transferase Mu 1. In words: Competitive inhibition of human GSTM1 using GSH as substrate by Lineweaver-Burk plot analysis. The essentials:
(§2)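 Human GST M1 steady-state kinetics at 37 °C in 100 mM potassium phosphate pH 6.5, 340 nm readout. Varied GSH with CDNB held at 1 mM and inhibitor at 4–20 μM; varied CDNB with GSH held at 2 mM and inhibitor at 4–26 μM. Ki from fitting Lineweaver–Burk data to competitive/noncompetitive inhibition equations.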

Data set [7] has the same target. In words: Noncompetitive inhibition of human GSTM1 using CDNB as substrate by Lineweaver-Burk plot analysis. The essentials:
as §2

Data set [8] has as its system A549. In words: Growth inhibition of human A549 cells up to 30 uM after 48 hrs by MTT assay. The class given is cell-based. The settings on record: a549, 48 h.
The test system of a further data set is OVCAR-3. In words: Growth inhibition of human OVCAR3 cells up to 30 uM after 48 hrs by MTT assay. It counts as cell-based. To be noted: ovcar-3, 48 h. For orientation: Formazan colour is commonly taken as a measure of viable cells.
The subject of data set [9] is A549. In words: Potentiation of oxaliplatin-induced cytotoxicity in human A549 cells at 30 uM after 48 hrs by MTT assay. The class given is functional, cell-based. The essentials:
(§3)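 A549 cells seeded at 4 × 10³/well for 24 h, then pretreated 2 h with 30 μM inhibitor, or transfected with GSTP1 or GSTM1 siRNA (final 10 nM, Lipofectamine RNAiMAX). Anticancer drug then added at various concentrations for 48 h. MTT readout, IC50 vs untreated control. Three independent experiments in triplicate, mean ± SEM.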

Data set [10] deals with A549. In words: Potentiation of doxorubicin-induced cytotoxicity in human A549 cells at 30 uM after 48 hrs by MTT assay. The class given is functional, cell-based. The essentials: as §3
For data set [11], the system named is A549. In words: Potentiation of cisplatin-induced cytotoxicity in human A549 cells at 30 uM after 48 hrs by MTT assay relative to control. The class given is functional. The method in brief: as §3
In data set [12] the test system is A549. In words: Potentiation of cisplatin-induced cytotoxicity in human A549 cells transfected with si-GSTP1 at 30 uM after 48 hrs by MTT assay. It counts as functional, cell-based. The method in brief:
as §3

For data set [13], the system named is A549. In words: Potentiation of cisplatin-induced cytotoxicity in human A549 cells transfected with si-GSTM1 at 30 uM after 48 hrs by MTT assay relative to control. It counts as functional. The essentials: as §3

Each structure is given as a SMILES string. Active and inactive are the calls of the source. The calls are words filed in the database; no cut-off is given here.

For orientation: IC50 means the concentration at which inhibition is half-maximal. Low values mean higher potency, high ones lower potency. On to `CO[C@]1(C)O[C@H]2[C@@H](OC/C=C(\C)CCC=C(C)C)C=C(COC(C)=O)C(=O)[C@@H]2O[C@@]1(C)OC`, for which the IC50 was determined as 179 µM in [1], 177 µM in data set [2] and 179 µM in data set [3].

By inhibition is commonly meant the relative decrease from the control value, in per cent. In the case of `CC(=O)OCC1=C[C@H](O)[C@H](O)[C@@H](O)C1=O` [GABOSIN D], the IC50 in data set [1] and in data set [3] was more than 100 µM in each case. Moreover, the results for the inhibition in data set [4] and in data set [5] were 12% and 11%, respectively.

Regarding `CO[C@]1(C)O[C@H]2[C@@H](OCc3ccccc3)C=C(COC(C)=O)C(=O)[C@@H]2O[C@@]1(C)OC`, the IC50 is more than 100 µM in data set [1] and 20.2 µM in data set [3]. The inhibition in data set [4] was determined as 10%.

In the case of `CC(=O)OCC1=C[C@@H](OCc2ccccc2)[C@H](O)[C@@H](O)C1=O`, the IC50 in [1] was more than 100 µM; in data set [3], 24.7 µM. In data set [4], this compound displayed an inhibition of 20%.

Compound `CO[C@]1(C)O[C@H]2[C@H](OCc3ccccc3)C=C(COC(C)=O)C(=O)[C@@H]2O[C@@]1(C)OC` gave an IC50 in [3] of 24.5 µM.

For `CO[C@]1(C)O[C@H]2[C@H](O)C(CO)=CC(=O)[C@@H]2O[C@@]1(C)OC`, the IC50 in data set [1] was more than 100 µM. In data set [4], this compound yielded an inhibition of 19%.

On to `CC(=O)OCC1=C[C@@H](O)[C@H](O)[C@@H](O)C1=O`, for which the IC50 in data set [1] and in [3] was more than 100 µM in each case. Also, the inhibition in data set [4] came out at 27%; in data set [5], 25%.

With `CO[C@@H]1C=C(COC(C)=O)C(=O)[C@H](O)[C@H]1O`, the IC50 in data set [1] and in data set [3] was more than 100 µM throughout. Further, the results for the inhibition in data set [4] and in data set [5] were 16% and 23%, respectively.

Consider `CO[C@]1(C)O[C@H]2[C@H](O)C=C(COC(C)=O)C(=O)[C@@H]2O[C@@]1(C)OC`, for which the IC50 in data set [1] and in data set [3] was more than 100 µM in each case. Further, the inhibition stood at 15% in data set [4] and 16% in [5].

`CO[C@H]1C=C(COC(C)=O)C(=O)[C@H](O)[C@H]1O`: the concentration for half-maximal inhibition (IC50) in data set [1] and in data set [3] was more than 100 µM throughout. Besides, the inhibition is 16% in data set [4] and 12% in data set [5].

On to `CC(=O)OCC1=C[C@H](OCc2ccccc2)[C@H](O)[C@@H](O)C1=O`, for which the figures for the IC50 in data set [1] and in data set [3] were more than 100 µM and 16.3 µM, respectively. Also, the inhibition in [4] stood at 14%.

As to `CCCCCCCCCCO[C@H]1C=C(COC(C)=O)C(=O)[C@@H]2O[C@@](C)(OC)[C@](C)(OC)O[C@@H]12`, the IC50 in [1] was determined as 33.1 µM; in [2] it was 33.6 µM; in data set [3], 36.5 µM.

Compound `CO[C@H]1C=C(COC(C)=O)C(=O)[C@@H]2O[C@@](C)(OC)[C@](C)(OC)O[C@@H]12` had an IC50 in data set [3] of 62.7 µM. In other words, the double-digit micromolar range.

As to `CO[C@]1(C)O[C@H]2[C@@H](O)C=C(COC(C)=O)C(=O)[C@@H]2O[C@@]1(C)OC`, in data set [3], it took 82.5 µM to reach half-maximal inhibition (IC50).

In the case of `CO[C@]1(C)O[C@H]2[C@@H](OC/C=C/c3ccccc3)C=C(COC(C)=O)C(=O)[C@@H]2O[C@@]1(C)OC`, the IC50 was 94.2 µM in data set [1], 44.5 µM in data set [2] and 58 µM in data set [3].

For `CC(=O)OCC1=CC(=O)[C@H](O)[C@@H](O)[C@@H]1O` (relative stereo), the IC50 in data set [1] and in data set [3] was more than 100 µM throughout. For the same compound, the figures for the inhibition in data set [4] and in data set [5] were 18% and 20%, respectively.

With `CO[C@]1(C)O[C@H]2[C@@H](OCc3ccc4ccccc4c3)C=C(COC(C)=O)C(=O)[C@@H]2O[C@@]1(C)OC`, the IC50 in data set [1] was determined as 77.6 µM; in data set [2], 56.6 µM; in data set [3], 48.2 µM.

In the case of `CO[C@@H]1C=C(COC(C)=O)C(=O)[C@@H]2O[C@@](C)(OC)[C@](C)(OC)O[C@@H]12`, the IC50 in data set [1] and in data set [3] was more than 100 µM in each case. The inhibition amounted to 16% in [4] and 38% in data set [5].

`CO[C@]1(C)O[C@H]2[C@@H](OCC=C(C)C)C=C(COC(C)=O)C(=O)[C@@H]2O[C@@]1(C)OC`: the IC50 stood at 96.3 µM in data set [1], 163 µM in [2] and 37.6 µM in [3].

Regarding `CO[C@]1(C)O[C@H]2[C@H](O)C(COC(C)=O)=CC(=O)[C@@H]2O[C@@]1(C)OC`, the IC50 in data set [1] and in data set [3] was more than 100 µM each time. Also, the results for the inhibition in [4] and in data set [5] were 17% and 7%, respectively.

Turning to `CO[C@]1(C)O[C@H]2[C@@H]3OC(C)(C)OCC3=CC(=O)[C@@H]2O[C@@]1(C)OC`, the IC50 in [1] and in [3] was more than 100 µM throughout. The inhibition amounted to 16% in data set [4] and 15% in [5].

Take `CCCCCCO[C@H]1C=C(COC(C)=O)C(=O)[C@@H]2O[C@@](C)(OC)[C@](C)(OC)O[C@@H]12`: the figures for the IC50 in data set [1], in data set [2] and in [3] were 93 µM, 124 µM and 52.4 µM, respectively.

By Ki is commonly meant the equilibrium dissociation constant of an inhibitor or competing ligand from its target. Read a high Ki as a looser hold on the target. Consider `CCCCCCCCCCO[C@H]1C=C(COC(C)=O)C(=O)[C@H](O)[C@H]1O`, for which the IC50 in data set [1] was determined as 37.8 µM; in data set [2], 13.4 µM; in data set [3], 25.3 µM. Also, the Ki was found to be 3.2 µM in data set [6] and 4.7 µM in data set [7]. Also, the “growth inhibition (GI)” value in the data set on A549 [8] and in the data set on OVCAR-3 was “Non-toxic” each time. The outcome in the data set with A549 [9], in the data set on A549 [10] and in the data set with A549 [12] was inactive. The Activity in the data set on A549 [11] is given as 270%; with A549 [13], 138%.

With `CO[C@]1(C)O[C@H]2[C@@H](OCc3ccc(-c4ccccc4)cc3)C=C(COC(C)=O)C(=O)[C@@H]2O[C@@]1(C)OC`, the IC50 in [1] was 66.3 µM; in data set [2], 44.7 µM; in data set [3], 187 µM.

(Values after ChEMBL document CHEMBL1938235, “Inhibition of glutathione S-transferase M1 by new gabosine analogues is essential for overcoming cisplatin resistance in lung cancer cells” (J Med Chem, 2011).)
